According to ChEMBL document CHEMBL5724801, “EUbOPEN Chemogenomics Library - Multiplex” (2024):
Values joined by “and” are separate entries in the source; they are usually repeats but may differ in a detail not shown here. Equal values may be shown once.

How the values were obtained:
[1] = test system: Fibroblast; test: Multiplex assay against human fibroblast; assay type: toxicity, cell-based
Procedure, shortened: (§1)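 Live cells were stained at seeding with Hoechst33342, BioTracker Green Microtubule Cytoskeleton Dye, MitoTracker Red and Annexin V Alexa Fluor 680. Following compound addition, they were imaged on a CQ1 microscope at 37°C and 5% CO2 and gated by CellPathfinder machine learning into Hoechst high-intensity objects or normal cells, with normal cells split into healthy, pyknosed or fragmented nuclei and pyknosed cells into mitotic or apoptotic. Tubulin, mitochondrial-mass and membrane-permeability phenotypes are per cents of healthy-nucleus cells.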

[2] = test system: HEK-293T; test: Multiplex assay against HEK293T; assay type: toxicity, cell-based; details: human; procedure, shortened: as §1
[3] = 12 h, 1 µM, compound concentration 1 uM
[4] = 12 h, 10 µM, compound concentration 10 uM
[5] = 24 h, 1 µM, compound concentration 1 uM
[6] = 24 h, 10 µM, compound concentration 10 uM
[7] = 48 h, 1 µM, compound concentration 1 uM
[8] = 48 h, 10 µM, compound concentration 10 uM

COc1ccc2c(c1OCc1ccccc1)C[C@@H](C(=O)O)N(C(=O)C(c1ccccc1)c1ccccc1)C2 [OLODANRIGAN]
Population Apoptotic (%) [1, 3]: 46% and 38%
Population Fragmented Nuclei (%) [1, 3]: 17% and 21%
Population Healthy Nuclei (%) [1, 3]: 63% and 50%
Population Hoechst High Intensity Objects (%) [1, 3]: 7% and 1%
Population Membrane Permeable-Phenotype (%) [1, 3]: 1% and 9%
Population Mitochondria Different-Phenotype (%) [1, 3]: 2% and 5%
Population Mitotic Cells (%) [1, 3]: 53% and 61%
Population Normal (%) [1, 3]: 92% and 98%
Population Pyknosed Nuclei (%) [1, 3]: 19% and 27%
Population Tubulin-Different-Phenotype (%) [1, 3]: 29% and 57%
Total Cell Count [1, 3]: 157 and 154
Population Apoptotic (%) [1, 4]: 31% and 34%
Population Fragmented Nuclei (%) [1, 4]: 11% and 18%
Population Healthy Nuclei (%) [1, 4]: 65% and 54%
Population Hoechst High Intensity Objects (%) [1, 4]: 0% and 5%
Population Membrane Permeable-Phenotype (%) [1, 4]: 1% and 6%
Population Mitochondria Different-Phenotype (%) [1, 4]: 7%
Population Mitotic Cells (%) [1, 4]: 68% and 65%
Population Normal (%) [1, 4]: 99% and 94%
Population Pyknosed Nuclei (%) [1, 4]: 23% and 26%
Population Tubulin-Different-Phenotype (%) [1, 4]: 28% and 46%
Total Cell Count [1, 4]: 140 and 162
Population Apoptotic (%) [1, 5]: 65% and 38%
Population Fragmented Nuclei (%) [1, 5]: 18% and 21%
Population Healthy Nuclei (%) [1, 5]: 66% and 53%
Population Hoechst High Intensity Objects (%) [1, 5]: 6% and 2%
Population Membrane Permeable-Phenotype (%) [1, 5]: 0% and 9%
Population Mitochondria Different-Phenotype (%) [1, 5]: 1% and 7%
Population Mitotic Cells (%) [1, 5]: 34% and 61%
Population Normal (%) [1, 5]: 93% and 97%
Population Pyknosed Nuclei (%) [1, 5]: 15% and 25%
Population Tubulin-Different-Phenotype (%) [1, 5]: 26% and 46%
Total Cell Count [1, 5]: 159 and 146
Population Apoptotic (%) [1, 6]: 53% and 58%
Population Fragmented Nuclei (%) [1, 6]: 10% and 17%
Population Healthy Nuclei (%) [1, 6]: 68% and 62%
Population Hoechst High Intensity Objects (%) [1, 6]: 2% and 3%
Population Membrane Permeable-Phenotype (%) [1, 6]: 1% and 4%
Population Mitochondria Different-Phenotype (%) [1, 6]: 3% and 4%
Population Mitotic Cells (%) [1, 6]: 46% and 41%
Population Normal (%) [1, 6]: 97% and 96%
Population Pyknosed Nuclei (%) [1, 6]: 21% and 19%
Population Tubulin-Different-Phenotype (%) [1, 6]: 21% and 50%
Total Cell Count [1, 6]: 136 and 153
Population Apoptotic (%) [1, 7]: 42% and 41%
Population Fragmented Nuclei (%) [1, 7]: 27% and 31%
Population Healthy Nuclei (%) [1, 7]: 58% and 52%
Population Hoechst High Intensity Objects (%) [1, 7]: 3% and 1%
Population Membrane Permeable-Phenotype (%) [1, 7]: 0% and 1%
Population Mitochondria Different-Phenotype (%) [1, 7]: 2% and 4%
Population Mitotic Cells (%) [1, 7]: 57% and 58%
Population Normal (%) [1, 7]: 96% and 98%
Population Pyknosed Nuclei (%) [1, 7]: 14% and 15%
Population Tubulin-Different-Phenotype (%) [1, 7]: 20% and 40%
Total Cell Count [1, 7]: 154 and 156
Population Apoptotic (%) [1, 8]: 57% and 61%
Population Fragmented Nuclei (%) [1, 8]: 15% and 29%
Population Healthy Nuclei (%) [1, 8]: 69% and 58%
Population Hoechst High Intensity Objects (%) [1, 8]: 5% and 7%
Population Membrane Permeable-Phenotype (%) [1, 8]: 1% and 3%
Population Mitochondria Different-Phenotype (%) [1, 8]: 5%
Population Mitotic Cells (%) [1, 8]: 42% and 38%
Population Normal (%) [1, 8]: 94% and 92%
Population Pyknosed Nuclei (%) [1, 8]: 15% and 12%
Population Tubulin-Different-Phenotype (%) [1, 8]: 27% and 45%
Total Cell Count [1, 8]: 146 and 163
Population Apoptotic (%) [2, 3]: 39% and 43%
Population Fragmented Nuclei (%) [2, 3]: 6% and 7%
Population Healthy Nuclei (%) [2, 3]: 82% and 81%
Population Hoechst High Intensity Objects (%) [2, 3]: 7%
Population Membrane Permeable-Phenotype (%) [2, 3]: 0%
Population Mitochondria Different-Phenotype (%) [2, 3]: 44% and 48%
Population Mitotic Cells (%) [2, 3]: 60% and 56%
Population Normal (%) [2, 3]: 92%
Population Pyknosed Nuclei (%) [2, 3]: 11% and 10%
Population Tubulin-Different-Phenotype (%) [2, 3]: 21% and 17%
Total Cell Count [2, 3]: 419 and 409
Population Apoptotic (%) [2, 4]: 45% and 44%
Population Fragmented Nuclei (%) [2, 4]: 6% and 4%
Population Healthy Nuclei (%) [2, 4]: 81% and 83%
Population Hoechst High Intensity Objects (%) [2, 4]: 6% and 3%
Population Membrane Permeable-Phenotype (%) [2, 4]: 0%
Population Mitochondria Different-Phenotype (%) [2, 4]: 42% and 58%
Population Mitotic Cells (%) [2, 4]: 54% and 55%
Population Normal (%) [2, 4]: 93% and 96%
Population Pyknosed Nuclei (%) [2, 4]: 12%
Population Tubulin-Different-Phenotype (%) [2, 4]: 35% and 27%
Total Cell Count [2, 4]: 389 and 368
Population Apoptotic (%) [2, 5]: 46% and 19%
Population Fragmented Nuclei (%) [2, 5]: 11% and 10%
Population Healthy Nuclei (%) [2, 5]: 78% and 81%
Population Hoechst High Intensity Objects (%) [2, 5]: 3% and 6%
Population Membrane Permeable-Phenotype (%) [2, 5]: 0% and 1%
Population Mitochondria Different-Phenotype (%) [2, 5]: 24% and 30%
Population Mitotic Cells (%) [2, 5]: 53% and 80%
Population Normal (%) [2, 5]: 96% and 93%
Population Pyknosed Nuclei (%) [2, 5]: 10% and 8%
Population Tubulin-Different-Phenotype (%) [2, 5]: 15% and 14%
